How the values were obtained:
[1] = molecular target: T1, Adrenergic receptor alpha-1 (Rattus norvegicus, UniProt P15823+P23944+P43140); test: The concentration required to inhibit [3H]prazosin binding to Alpha-1 adrenergic receptor in rat brain membranes was measured (in vitro); type: cell membranes
T1 sequence (P15823 whole entry): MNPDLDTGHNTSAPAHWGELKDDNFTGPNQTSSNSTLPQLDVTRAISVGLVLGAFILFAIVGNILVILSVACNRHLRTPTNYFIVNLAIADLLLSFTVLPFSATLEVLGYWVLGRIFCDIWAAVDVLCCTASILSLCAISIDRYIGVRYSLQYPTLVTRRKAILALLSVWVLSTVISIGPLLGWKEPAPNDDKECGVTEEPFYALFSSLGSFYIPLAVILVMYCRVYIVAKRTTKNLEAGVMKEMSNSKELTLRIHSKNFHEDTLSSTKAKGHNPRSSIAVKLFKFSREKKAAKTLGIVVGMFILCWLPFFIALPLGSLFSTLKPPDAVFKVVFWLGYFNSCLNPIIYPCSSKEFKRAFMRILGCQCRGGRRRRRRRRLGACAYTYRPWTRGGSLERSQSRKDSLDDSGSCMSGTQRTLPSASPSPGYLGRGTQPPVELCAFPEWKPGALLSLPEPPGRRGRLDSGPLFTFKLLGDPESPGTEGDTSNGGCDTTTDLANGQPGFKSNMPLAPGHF
T1 sequence (P23944 whole entry): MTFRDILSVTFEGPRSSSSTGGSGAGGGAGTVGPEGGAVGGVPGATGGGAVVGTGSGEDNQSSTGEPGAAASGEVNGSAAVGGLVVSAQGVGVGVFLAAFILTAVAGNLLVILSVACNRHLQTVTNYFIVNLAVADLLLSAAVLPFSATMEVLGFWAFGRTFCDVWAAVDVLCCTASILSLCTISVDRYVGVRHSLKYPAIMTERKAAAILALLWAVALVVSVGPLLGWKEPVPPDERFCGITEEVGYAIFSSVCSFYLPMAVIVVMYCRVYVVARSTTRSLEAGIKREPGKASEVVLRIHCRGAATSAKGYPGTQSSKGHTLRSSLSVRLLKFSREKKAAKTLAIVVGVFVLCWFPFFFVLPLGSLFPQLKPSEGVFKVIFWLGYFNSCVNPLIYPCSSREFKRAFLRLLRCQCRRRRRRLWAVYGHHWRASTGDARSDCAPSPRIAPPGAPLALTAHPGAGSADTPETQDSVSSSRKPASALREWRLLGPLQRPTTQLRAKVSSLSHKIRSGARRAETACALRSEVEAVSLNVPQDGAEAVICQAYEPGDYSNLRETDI
T1 sequence (P43140 whole entry): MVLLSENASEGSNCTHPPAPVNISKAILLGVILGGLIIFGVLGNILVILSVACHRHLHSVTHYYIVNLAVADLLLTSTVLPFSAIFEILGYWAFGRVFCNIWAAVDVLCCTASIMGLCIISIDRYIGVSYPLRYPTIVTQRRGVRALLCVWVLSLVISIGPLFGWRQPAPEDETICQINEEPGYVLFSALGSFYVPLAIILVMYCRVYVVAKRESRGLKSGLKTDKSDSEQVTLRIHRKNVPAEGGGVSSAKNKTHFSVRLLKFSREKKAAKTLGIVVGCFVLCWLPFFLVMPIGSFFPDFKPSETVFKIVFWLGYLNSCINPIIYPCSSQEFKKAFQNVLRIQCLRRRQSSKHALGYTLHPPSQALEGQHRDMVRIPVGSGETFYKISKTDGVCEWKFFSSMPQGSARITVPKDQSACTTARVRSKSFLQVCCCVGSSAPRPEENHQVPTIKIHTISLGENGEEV

[2] = molecular target: T2, D(2) dopamine receptor (Rattus norvegicus, UniProt P61169); test: The concentration required to inhibit [3H]spiperone binding to dopamine receptor D2 in rat brain membranes (in vitro); type: cell membranes
How it was run: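 Rat striatal membranes (0.05 mg/mL protein) in Tris-HCl with BSA 2 mg/mL, NaCl, cinanserin 10⁻⁶ M and compound. [3H]spiperone (final 0.05 nM) added after 5 min, incubation continued 40 min. Nonspecific binding from 10⁻⁶ M sulpiride. Filtration and scintillation counting.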

[3] = molecular target: Serotonin 2 (5-HT2) receptor (Rattus norvegicus, UniProt P30994+P08909+P14842); test: The concentration required to inhibit [3H]ketanserin binding to 5-hydroxytryptamine 2 receptor in rat brain membranes (in vitro); type: cell membranes
How it was run: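 Male Sprague-Dawley rat cortical membranes (0.15 mg/mL protein) in Tris-HCl pH 7.6 with BSA 2 mg/mL. Incubated 15 min at 37 °C with compound and [3H]ketanserin (final 0.4 nM). Nonspecific binding from 10⁻⁶ M methysergide. Filtration and scintillation counting. IC50 by nonlinear regression; mean of at least 2 runs, 6 concentrations in triplicate.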

[4] = molecular target: T2, D(2) dopamine receptor; test: Binding constant against dopamine receptor D2 (in vitro)
How it was run: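 Rat striatal membranes (0.05 mg protein/mL, Tris-HCl with 2 mg/mL BSA, NaCl, 10^-6 M cinanserin) preincubated 5 min with test compound. [3H]spiperone (final 0.05 nM) then added for a further 40 min. Nonspecific binding defined with 10^-6 M sulpiride. Read-out by filtration and scintillation counting.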

[5] = test system: Rattus norvegicus; test: The concentration required to induce head twich for 16 hours in rats when given po (in vivo); type: functional
How it was run: (§1)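 Rats, 6 per dose, dosed sc or po, then given mescaline 20 mg/kg iv 1 h later (6 or 16 h later for duration of action). Head twitches counted for 15 min from injection. Fewer than 3 twitches counted as antagonism.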

[6] = test system: Rattus norvegicus; test: The concentration required to induce head twich for 16 hours in rats when given sc (in vivo); type: functional; how it was run: as §1
[7] = test system: Rattus norvegicus; test: The concentration required to induce head twich for 1 hours in rats when given sc (in vivo); type: functional; how it was run: as §1
[8] = test system: Rattus norvegicus; test: The concentration required to induce head twich for 1 hours in rats when given po (in vivo); type: functional; how it was run: as §1
[9] = test system: Mus musculus; test: The concentration required to induce head twich in mice when given po (in vivo); type: functional
How it was run: (§2)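 Mice, 6 per dose, dosed sc 60 min or po 90 min before mescaline 50 mg/kg ip. Observed for 2 min starting 15 min after mescaline; head twitches scored as all-or-none.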

[10] = test system: Mus musculus; test: The concentration required to induce head twich in mice when given sc (in vivo); type: functional; how it was run: as §2
[11] = test system: Rattus norvegicus; test: The concentration required to induce head twich for 6 hours in rats when given sc (in vivo); type: functional; how it was run: as §1
[12] = molecular target: T1, Adrenergic receptor alpha-1; test: Binding constant against Alpha-1 adrenergic receptor (in vitro); type: protein assay
How it was run: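 Male Sprague-Dawley rat cerebrocortical membranes (0.15 mg/mL protein) in Tris-HCl pH 7.6 with BSA 2 mg/mL. Incubated 40 min at 25 °C with compound and [3H]prazosin (final 0.065 nM). Nonspecific binding from 10⁻⁶ M phentolamine. Filtration and scintillation counting. IC50 values are the mean of at least 2 runs, each with 6 concentrations in triplicate.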

[13] = test system: Rattus norvegicus; test: The concentration required to induce head twich for 6 hours in rats when given po (in vivo); type: functional; how it was run: as §1
[14] = molecular target: Histamine H1 receptor (Cavia porcellus, UniProt P31389); test: Binding constant against histamine H1 receptor (in vitro)
How it was run: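 Male guinea pig cerebellar membranes (0.35 mg/mL protein) in 50 mM sodium phosphate pH 7.5. Incubated 30 min at 25 °C with compound and [3H]mepyramine (final 0.7 nM). Nonspecific binding from 10⁻⁶ M promethazine. Filtration through glass-fibre filters and liquid scintillation counting.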

T2 sequence (P61169 whole entry): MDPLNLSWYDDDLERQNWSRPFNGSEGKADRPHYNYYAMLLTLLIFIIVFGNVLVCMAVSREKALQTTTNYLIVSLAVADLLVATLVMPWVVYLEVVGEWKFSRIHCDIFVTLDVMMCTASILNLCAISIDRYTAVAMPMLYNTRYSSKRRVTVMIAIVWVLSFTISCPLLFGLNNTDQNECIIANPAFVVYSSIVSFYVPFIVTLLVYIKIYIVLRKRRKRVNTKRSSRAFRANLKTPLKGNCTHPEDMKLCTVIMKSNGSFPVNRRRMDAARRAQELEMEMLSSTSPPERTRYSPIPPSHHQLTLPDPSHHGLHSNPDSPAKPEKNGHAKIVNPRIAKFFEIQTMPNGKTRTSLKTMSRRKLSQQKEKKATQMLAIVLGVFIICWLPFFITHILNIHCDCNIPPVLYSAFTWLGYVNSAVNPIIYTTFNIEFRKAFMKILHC
Sequence of Histamine H1 receptor (P31389 whole entry): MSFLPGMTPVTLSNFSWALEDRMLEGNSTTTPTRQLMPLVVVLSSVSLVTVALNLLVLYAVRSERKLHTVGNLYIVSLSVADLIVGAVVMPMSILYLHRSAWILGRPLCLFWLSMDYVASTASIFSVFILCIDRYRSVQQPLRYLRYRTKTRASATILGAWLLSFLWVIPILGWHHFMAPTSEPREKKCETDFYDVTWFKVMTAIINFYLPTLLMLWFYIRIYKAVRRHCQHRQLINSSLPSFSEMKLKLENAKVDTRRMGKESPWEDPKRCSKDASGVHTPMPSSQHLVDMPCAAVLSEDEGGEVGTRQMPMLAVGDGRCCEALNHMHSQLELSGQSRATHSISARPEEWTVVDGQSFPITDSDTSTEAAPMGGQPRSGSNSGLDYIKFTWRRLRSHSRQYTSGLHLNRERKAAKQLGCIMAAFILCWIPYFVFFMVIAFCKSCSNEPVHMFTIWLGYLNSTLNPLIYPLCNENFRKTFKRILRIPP

IC50 [1]	IC50 [2]	IC50 [3]	Compound	also measured
181 nM	> 1000 nM	240 nM	O=S1(=O)N=C(N2CCN(CCCN3c4cccc5cccc(c45)S3(=O)=O)CC2)c2ccccc21	–
> 1000 nM	> 1000 nM	200 nM	CCOC(=O)c1ccc(N2CCN(CCCN3c4cccc5cccc(c45)S3(=O)=O)CC2)cc1	–
> 1000 nM	> 1000 nM	32 nM	O=S1(=O)c2cccc3cccc(c23)N1CCCN1CCN(c2ncccn2)CC1	–
269 nM	> 1000 nM	6.3 nM	O=S1(=O)c2cccc3cccc(c23)N1CCCN1CCN(c2ccccn2)CC1	–
688 nM	> 1000 nM	18 nM	O=S1(=O)c2cccc3cccc(c23)N1CCCN1CCN(c2cccc(F)c2)CC1	–
144 nM	990 nM	2.3 nM	O=S1(=O)c2cccc3cccc(c23)N1CCCN1CCN(c2noc3ccccc23)CC1	–
27 nM	385 nM	0.2 nM	O=S1(=O)c2cccc3cccc(c23)N1CCCN1CCC(c2ccccc2)CC1	–
110 nM	508 nM	0.3 nM	O=S1(=O)c2cccc3cccc(c23)N1CCCN1CCN(c2ccc(O)cc2)CC1	–
> 1000 nM	> 1000 nM	25 nM	COc1ccc(N2CCN(CCCN3c4cccc5cccc(c45)S3(=O)=O)CC2)cc1	–
75 nM	473 nM	0.4 nM	O=S1(=O)c2cccc3cccc(c23)N1CCCN1CCN(c2nsc3ccccc23)CC1	–
< 10 nM	46 nM	7 nM	O=S1(=O)c2cccc3cccc(c23)N1CCCN1CCC(n2c(O)nc3ccccc32)CC1	–
> 1000 nM	> 1000 nM	275 nM	O=S1(=O)c2cccc3cccc(c23)N1CCCN1CCN(c2ccc(C(F)(F)F)cc2)CC1	–
64 nM	–	1 nM	O=S1(=O)c2cccc3cccc(c23)N1CCN1CCN(c2ccc(F)cc2)CC1	–
141 nM	> 1000 nM	2.6 nM	O=S1(=O)c2cccc3cccc(c23)N1CCCN1CCN(c2ccccc2)CC1	–
> 1000 nM	> 1000 nM	5 nM	O=S1(=O)c2cccc3cccc(c23)N1CCCN1CCN(c2ccc(Cl)cc2)CC1	–
> 1000 nM	> 1000 nM	540 nM	O=S1(=O)c2cccc3cccc(c23)N1CCCN1CCN(c2nc3ccccc3s2)CC1	–
> 1000 nM	> 1000 nM	7 nM	O=S1(=O)c2cccc3cccc(c23)N1CCCN1CCN(c2ccc(Br)cc2)CC1	–
52 nM	> 1000 nM	3 nM	O=S1(=O)c2cccc3cccc(c23)N1CCCN1CCN(c2ccccc2F)CC1	–
> 1000 nM	> 1000 nM	25 nM	O=[N+]([O-])c1ccc(N2CCN(CCCN3c4cccc5cccc(c45)S3(=O)=O)CC2)cc1	–
7.9 nM	41 nM	0.1 nM	O=C(c1ccc(F)cc1)C1CCN(CCCN2c3cccc4cccc(c34)S2(=O)=O)CC1	–
50 nM	603 nM	11 nM	O=S1(=O)c2cccc3cccc(c23)N1CCCN1CCC(=C(c2ccc(F)cc2)c2ccc(F)cc2)CC1	–
700 nM	> 1000 nM	4 nM	Cc1ccc(N2CCN(CCCN3c4cccc5cccc(c45)S3(=O)=O)CC2)cc1	–
37 nM	23 nM	–	Cc1nc2sccn2c(=O)c1CCN1CCC(=C(c2ccc(F)cc2)c2ccc(F)cc2)CC1 [RITANSERIN]	Ki [4]: 22 nM; ED50 [5]: 18.4 mg/kg; ED50 [6]: > 5 mg/kg; ED50 [7]: 0.38 mg/kg; ED50 [8]: 2.55 mg/kg; ED50 [9]: 0.09 mg/kg; ED50 [10]: 0.29 mg/kg; ED50 [11]: 0.55 mg/kg; Ki [12]: 29 nM; ED50 [13]: 1.54 mg/kg; Ki [14]: 6 nM

Compound	IC50 [1]	IC50 [2]	IC50 [3]	also measured
O=S(=O)(c1ccccc1)N(CCCN1CC=C(c2ccccc2)CC1)c1ccccc1	35 nM	80 nM	10 nM	–
O=S1(=O)c2cccc3cccc(c23)N1CCN1CC=C(c2ccccc2)CC1	98 nM	> 100 nM	6.3 nM	–
CN(CCCN1CC=C(c2ccccc2)CC1)S(=O)(=O)c1cccc2ccccc12	–	–	> 100 nM	–
O=S1(=O)c2cccc3cccc(c23)N1CCCCN1CC=C(c2ccccc2)CC1	7.8 nM	55 nM	2.1 nM	–
O=C1c2cccc3cccc(c23)N1CCCN1CC=C(c2ccccc2)CC1	580 nM	> 100 nM	9.8 nM	–
CS(=O)(=O)N(CCCN1CC=C(c2ccccc2)CC1)c1cccc2ccccc12	75 nM	275 nM	5.1 nM	–
O=S1(=O)c2ccccc2-c2ccccc2N1CCCN1CC=C(c2ccccc2)CC1	10 nM	110 nM	10 nM	–
O=S1(=O)c2cccc3cccc(c23)N1CCCN1CC=C(c2ccccc2)CC1	192 nM	1000 nM	1 nM	–
